{"source": "paper PMC9382663", "about": "(Nature, 2022)", "molecules": {"B1": {"name": "GlialCAM protein (bio-layer interferometry) (natural protein)", "chain": "VNITSPVRLIHGTVGKSALLSVQYSSTSSDRPVVKWQLKRDKPVTVVQSIGTEVIGTLRPDYRDRIRLFENGSLLLSDLQLADEGTYEVEISITDDTFTGEKTINLTVDVPISRPQVLVASTTVLELSEAFTLNCSHENGTKPSYTWLKDGKPLLNDSRMLLSPDQKVLTITRVLMEDDDLYSCMVENPISQGRSLPVKITVYRRSSLYIILSTGGIFLLVTLVTVCACWKPSKRKQKKLEKQNSLEYMDQNDDRLKPEADTLPRSGEQERKNPMALYILKDKDSPETEENPAPEPRSATEPGPPGYSVSPAVPGRSPGLPIRSARRYPRSPARSPATGRTHSSPPRAPSSPGRSRSASRTLRTAGVHIIREQDEAGPVEISA"}, "B2": {"name": "mAb MS39p2w174 (antibody, V domains shown)", "VH": "QVQLVESGGGLVKPGGSLRLSCVSSGFTFSNYWMSWVRQAPGGGLEWVANINQDGSEKYYVDSVKGRFTSSRDNTKNSLFLQLNSLRAEDTGIYYCTRDPPYFDNWGQGTLVTVSS", "VL": "DVVLTQSPLSLPVILGQPASISCRSSQSLVYSDGRTYLNWFQQRPGQSPRRLIYKISKRDSGVPERFSGSGSGTDFTLEISRVEAEDVGIYYCMQGSHWPVTFGQGTKVEIK"}}, "key": {"[1]": {"tested_on": "plasma antibody reactivity against EBNA1AA386–405", "test": "Plasma ELISA with blocking of plasma IgG", "type": "binding, human", "conditions": "blocking peptide 10 μg/ml, 2 h RT; nine high-reactivity MS samples", "procedure,_shortened": "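384-well plates are coated overnight at 4°C with recombinant Protein G (2μg/ml) and washed 6x with PBST. Plasma (1:100) is bound overnight at 4°C, washed again, then blocked 2 h at RT with 10μg/ml peptide (scrambled control, EBNA1 AA386–405 or GlialCAM AA370–389 pSer376). Read-out is OD 450 nm normalized to the unblocked sample, with quadruplicate wells.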"}, "[2]": {"tested_on": "mouse splenocytes and lymph node cells", "test": "Cytokine ELISA in cell culture supernatant", "type": "cell-based", "conditions": "cells of immunized mice re-stimulated with peptide"}, "GlialCAM ICD": {"tested_on": "GlialCAM ICD", "test": "Mouse plasma IgG ELISA against GlialCAM ICD", "type": "in vivo, SJL/J mice", "conditions": "immunized mice, plasma 1:100"}, "EBNA1AA386–405": {"tested_on": "EBNA1AA386–405", "test": "Mouse plasma IgG ELISA against EBNA1 peptide", "type": "in vivo, SJL/J mice", "conditions": "immunized mice, plasma 1:100"}, "[3]": {"tested_on": "splenocytes and lymph node cells", "test": "T cell proliferation by 3H-thymidine incorporation", "type": "cell-based, mouse", "conditions": "cells pooled from n=10 immunized mice"}, "[4]": {"tested_on": "experimental autoimmune encephalomyelitis (EAE)", "test": "EAE after peptide immunization", "type": "in vivo, SJL/J mice", "conditions": "spinal cord histology, day 50; vs. scrambled peptide"}, "[5]": {"target": "unmutated ancestor of MS39p2w174 (germline) (human)", "test": "BLI"}, "[6]": {"target": "actin filament associated protein 1 (AFAP1) on the HuProt microarray (Homo sapiens (Human)., UniProt Q8N556)", "sequence (Q8N556 whole entry)": "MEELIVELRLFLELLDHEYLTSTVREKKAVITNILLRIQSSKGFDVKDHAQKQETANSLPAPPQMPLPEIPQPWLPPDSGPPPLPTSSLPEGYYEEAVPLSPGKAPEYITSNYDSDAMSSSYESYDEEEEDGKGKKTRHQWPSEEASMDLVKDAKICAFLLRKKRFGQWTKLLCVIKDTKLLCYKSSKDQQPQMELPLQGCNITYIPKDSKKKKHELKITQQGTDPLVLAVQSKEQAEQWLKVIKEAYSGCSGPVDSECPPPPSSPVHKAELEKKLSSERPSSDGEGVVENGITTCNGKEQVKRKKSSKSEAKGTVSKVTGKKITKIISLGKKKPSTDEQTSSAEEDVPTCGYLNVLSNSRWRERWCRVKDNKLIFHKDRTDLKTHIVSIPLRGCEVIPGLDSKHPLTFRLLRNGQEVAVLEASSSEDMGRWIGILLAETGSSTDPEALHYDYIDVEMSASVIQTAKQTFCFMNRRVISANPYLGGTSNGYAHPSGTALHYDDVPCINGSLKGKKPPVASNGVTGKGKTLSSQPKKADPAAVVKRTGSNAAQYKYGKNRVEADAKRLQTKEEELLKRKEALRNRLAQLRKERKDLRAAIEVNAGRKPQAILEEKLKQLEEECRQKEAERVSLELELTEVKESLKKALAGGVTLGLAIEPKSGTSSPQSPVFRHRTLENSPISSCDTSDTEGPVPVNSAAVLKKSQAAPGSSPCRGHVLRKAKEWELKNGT", "test": "peptide or protein array"}, "[7]": {"target": "EBNA1 full-length protein AA1–641 (Epstein-Barr virus, strain ; …, UniProt P03211)", "sequence (P03211 whole entry, the tested form may be a part)": "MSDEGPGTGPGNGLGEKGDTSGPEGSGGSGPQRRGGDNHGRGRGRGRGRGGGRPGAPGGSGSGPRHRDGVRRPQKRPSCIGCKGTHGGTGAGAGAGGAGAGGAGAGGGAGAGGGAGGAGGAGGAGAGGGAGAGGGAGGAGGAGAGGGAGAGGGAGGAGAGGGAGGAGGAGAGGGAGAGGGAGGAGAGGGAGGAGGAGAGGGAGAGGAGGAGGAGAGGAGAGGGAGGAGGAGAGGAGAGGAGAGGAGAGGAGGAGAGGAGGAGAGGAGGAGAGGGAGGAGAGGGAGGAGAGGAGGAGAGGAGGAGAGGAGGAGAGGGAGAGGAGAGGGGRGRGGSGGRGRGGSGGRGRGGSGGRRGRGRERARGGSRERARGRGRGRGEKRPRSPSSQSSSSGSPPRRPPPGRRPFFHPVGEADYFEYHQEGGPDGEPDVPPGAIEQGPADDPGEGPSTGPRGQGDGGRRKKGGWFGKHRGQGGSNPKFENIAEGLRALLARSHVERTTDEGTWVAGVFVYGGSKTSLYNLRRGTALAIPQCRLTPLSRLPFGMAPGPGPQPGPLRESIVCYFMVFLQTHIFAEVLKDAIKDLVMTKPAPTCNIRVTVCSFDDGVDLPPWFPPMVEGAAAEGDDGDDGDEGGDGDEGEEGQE", "test": "BLI"}, "[8]": {"target": "T1, biotinylated native GlialCAM_(AA370–389) peptide (Homo sapiens, UniProt Q14CZ8)", "T1 chain": "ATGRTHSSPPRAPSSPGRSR", "test": "BLI"}, "[9]": {"target": "T2, biotinylated EBNA1_(AA386–405) peptide (Epstein-Barr virus, sequence as B95-8)", "T2 chain": "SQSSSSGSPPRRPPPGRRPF", "test": "BLI"}, "[10]": {"target": "GlialCAM protein (bio-layer interferometry) (Homo sapiens, UniProt Q14CZ8)", "test": "BLI"}, "[11]": {"target": "T3, EBNA1_(AA386–405) 20mer peptide (Epstein-Barr virus)", "T3 chain": "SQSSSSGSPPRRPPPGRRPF", "test": "ELISA"}, "[12]": {"target": "T4, biotinylated GlialCAM_(AA370–389 pSer376 pSer377) peptide (human) (UniProt Q14CZ8)", "T4 sequence (peptide)": "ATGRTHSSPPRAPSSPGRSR", "test": "BLI"}, "[13]": {"target": "T5, biotinylated GlialCAM_(AA370–389 pSer376) peptide (human) (UniProt Q14CZ8)", "T5 sequence (peptide)": "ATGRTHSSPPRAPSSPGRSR", "test": "BLI"}}, "note": "Where no end group is shown, it is not given here. [ ]: non-standard residue; d: D form. pS = N[C@@H](COP(=O)(O)O)C(=O)O", "data": [{"molecule": "GlialCAMAA370–389 pSer376: GlialCAM 20mer peptide phosphorylated at Ser376 (ATGRTH[pS]SPPRAPSSPGRSR)", "values": [{"measurement": "blocking of anti-EBNA1AA386–405 plasma reactivity", "setting": "[1]", "result": "inhibition"}]}, {"molecule": "SQSSSSGSPPRRPPPGRRPF [EBNA1AA386–405]", "values": [{"measurement": "IL-17 secretion", "setting": "[2]", "result": "suppressed"}, {"measurement": "secretion of IFN-γ, TNF, IL-12, IL-6 and IL-10", "setting": "[2]", "result": "stimulated the secretion"}, {"measurement": "plasma IgG response to GlialCAM ICD", "setting": "GlialCAM ICD", "result": "robust antibody responses"}, {"measurement": "plasma IgG response to EBNA1AA386–405", "setting": "EBNA1AA386–405", "result": "robust antibody responses"}, {"measurement": "CD4+ T cell response", "setting": "[3]", "result": "strong CD4+ T cell response"}, {"measurement": "CNS immune cell infiltration (H&E)", "setting": "[4]", "result": "enhanced CNS immune cell infiltration"}, {"measurement": "demyelination (Luxol Fast Blue)", "setting": "[4]", "result": "enhanced"}]}, {"molecule": "B1", "values": [{"measurement": "Kd", "setting": "[5]", "result": 10.5, "unit": "nM"}]}, {"molecule": "B2", "values": [{"measurement": "binding result", "setting": "[6]", "result": "binds"}, {"measurement": "Kd", "setting": "[7]", "result": 1.99, "unit": "nM"}, {"measurement": "Kd", "setting": "[8]", "result": 302, "unit": "nM"}, {"measurement": "Kd", "setting": "[9]", "result": 2.67, "unit": "nM"}, {"measurement": "Kd", "setting": "[10]", "result": 0.19, "unit": "nM"}, {"measurement": "binding result", "setting": "[11]", "result": "binds"}, {"measurement": "Kd", "setting": "[12]", "result": 3.73, "unit": "nM"}, {"measurement": "Kd", "setting": "[13]", "result": 6.1, "unit": "nM"}]}]}
